The results in this text go back to ChEMBL document CHEMBL1131030, “Synthesis and evaluation of a series of novel 2-[(4-chlorophenoxy)methyl]benzimidazoles as selective neuropeptide Y Y1 receptor antagonists” (J Med Chem, 1998).

Structures are written as SMILES.

Test [1] concerns the target T1, Neuropeptide Y receptor type 1 (Homo sapiens, UniProt P25929).
T1 sequence (P25929 whole entry): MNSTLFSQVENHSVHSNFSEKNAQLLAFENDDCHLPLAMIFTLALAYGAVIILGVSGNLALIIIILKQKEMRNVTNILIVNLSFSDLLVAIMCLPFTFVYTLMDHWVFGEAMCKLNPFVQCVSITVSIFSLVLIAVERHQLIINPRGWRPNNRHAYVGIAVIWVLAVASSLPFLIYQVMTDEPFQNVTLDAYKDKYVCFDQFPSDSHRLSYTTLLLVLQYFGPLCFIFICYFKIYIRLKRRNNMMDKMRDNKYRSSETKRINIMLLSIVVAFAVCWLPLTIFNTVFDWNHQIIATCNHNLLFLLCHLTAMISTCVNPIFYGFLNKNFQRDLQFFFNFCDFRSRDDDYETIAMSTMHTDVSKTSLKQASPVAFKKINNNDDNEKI
The test can be described thus: In vitro binding affinity towards human neuropeptide Y receptor type 1, determined by measuring its ability to displace [125]peptide YY.

A further test has as its system SK-N-MC. The test can be described thus: In vitro functional activity determined by its ability to antagonize 1 nM NPYs inhibition of forskolin -stimulated cyclic AMP accumulation in SK-N-MC cells. The format is cell-based, Homo sapiens. Summed up:
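SK-N-MC cells were stimulated with forskolin. NPY (1 nM) and antagonist were added at the same time and incubated for only 15 min, to avoid receptor desensitization. Read-out was reversal of the NPY-induced inhibition of cAMP accumulation.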

The term Ki denotes the equilibrium dissociation constant of an inhibitor or competing ligand from its target. A high value points to a looser hold on the target. In test [1], `Cc1ccc2c(c1)nc(COc1ccc(Cl)cc1)n2CCCC1CCCNC1.Cc1ccc2nc(COc3ccc(Cl)cc3)n(CCCC3CCCNC3)c2c1` (configuration not stated) gave a Ki of 1.29 µM.

In turn, `Clc1ccc(OCc2nc3ccccc3n2CCCN2CCCCC2)cc1` returned a Ki in test [1] of 7.02 µM.

As to `Clc1ccc(OCc2nc3c(OCCCC4CCNCC4)cccc3n2CCCC2CCCNC2)cc1` (configuration not stated), the Ki in the test on SK-N-MC came to 0.119 µM; in test [1], 0.152 µM.

Consider `Clc1ccc(OCc2nc3c(OCCC[C@H]4CCCNC4)cccc3n2CCC[C@@H]2CCCNC2)cc1`, for which the Ki in the test on SK-N-MC turned out to be 0.137 µM; in test [1], 0.027 µM.

Consider `Clc1ccc(OCc2nc3c(OCCCC4CCCNC4)cccc3n2CCCC2CCCNC2)cc1` (configuration not stated), for which the Ki in the test with SK-N-MC is 0.077 µM; in test [1], 0.03 µM.

`Cc1cccc2c1nc(COc1ccc(Cl)cc1)n2CCCC1CCCNC1` (configuration not stated) showed a Ki in test [1] of 0.097 µM.

For the compound `Cc1cccc2nc(COc3ccc(Cl)cc3)n(CCCC3CCCNC3)c12` (configuration not stated), the affinity in test [1] corresponds to a Ki of 0.4 µM.

The compound `Clc1ccc(OCc2nc3ccccc3n2CCCC2CCCCN2)cc1` (configuration not stated) displayed a Ki in test [1] of 3.23 µM.

As for `Clc1ccc(OCc2nc3c(OCCC[C@@H]4CCCNC4)cccc3n2CCC[C@@H]2CCCNC2)cc1`, the Ki with SK-N-MC was determined as 0.087 µM; in test [1], 0.006 µM.

`Clc1ccc(OCc2nc3ccccc3n2CCC2CCCCN2)cc1` (configuration not stated) displayed a Ki in test [1] of 7.86 µM.

Turning to `Oc1cccc2c1nc(COc1ccc(Cl)cc1)n2CCCC1CCCNC1` (configuration not stated), the inhibition constant Ki in test [1] was determined as 5.3 µM.

The compound `N=C(N)NCCCC(NC(=O)C(c1ccccc1)c1ccccc1)C(=O)NCc1ccc(O)cc1` (configuration not stated) yielded a Ki in the test on SK-N-MC of 0.011 µM.

Turning to `Clc1ccc(OCc2nc3c(OCCCN4CCCCC4)cccc3n2CCCC2CCCNC2)cc1` (configuration not stated), the Ki is 0.0027 µM in the test with SK-N-MC and 0.0017 µM in test [1].

With `Clc1ccc(OCc2nc3ccccc3n2CCCCC2CCCNC2)cc1` (configuration not stated), the Ki in test [1] was 1.21 µM.

Turning to `Clc1ccc(OCc2nc3ccccc3n2CCC2CCNCC2)cc1`, the Ki in test [1] turned out to be 0.94 µM.

In test [1], `Clc1ccc(OCc2nc3ccccc3n2CCCC2CCNCC2)cc1` displayed a Ki of 0.98 µM.

Consider `Clc1ccc(OCc2nc3c(OCCC[C@@H]4CCCNC4)cccc3n2CCC[C@H]2CCCNC2)cc1`, for which the Ki in the test on SK-N-MC is 0.065 µM; in test [1] it was 0.017 µM.

In the case of `Clc1ccc(OCc2nc3c(OCCC4CCNCC4)cccc3n2CCCC2CCCNC2)cc1` (configuration not stated), the Ki in the test on SK-N-MC worked out at 0.015 µM; in test [1], 0.007 µM.

`Clc1ccc(OCc2nc3ccccc3n2CCCC2CCCNC2)cc1` (configuration not stated) gave a Ki in test [1] of 0.7 µM.

Take `Clc1ccc(OCc2nc3c(OCCC[C@H]4CCCNC4)cccc3n2CCC[C@H]2CCCNC2)cc1`: the figures for the Ki (in the test on SK-N-MC; in test [1]) were 0.153 µM and 0.041 µM, respectively.

Turning to `Clc1ccc(OCc2nc3c(OCCC4CCCCN4)cccc3n2CCCC2CCCNC2)cc1` (configuration not stated), the Ki in test [1] was determined as 0.029 µM.

Regarding `Clc1ccc(OCc2nc3ccccc3n2CCC2CCCNC2)cc1` (configuration not stated), the Ki in test [1] stood at 1.28 µM.

Take `Clc1ccc(OCc2nc3ccccc3n2CCN2CCCCC2)cc1`: the Ki in test [1] was above 100 µM.

Consider `Clc1ccc(OCc2nc3c(OCCC4CCCNC4)cccc3n2CCCC2CCCNC2)cc1` (configuration not stated), for which the Ki with SK-N-MC came out at 0.091 µM; in test [1], 0.018 µM.

With `Clc1ccc(OCc2nc3c(OCCCC4CCCCN4)cccc3n2CCCC2CCCNC2)cc1` (configuration not stated), the results for the Ki (in the test on SK-N-MC; in test [1]) were 0.053 µM and 0.016 µM, respectively.

`Clc1ccc(OCc2nc3c(OCCN4CCCCC4)cccc3n2CCCC2CCCNC2)cc1` (configuration not stated): the figures for the Ki (in the test with SK-N-MC; in test [1]) were 0.24 µM and 0.043 µM, respectively.
